Experimental data from ChEMBL document CHEMBL1131066, “2-Substituted aminopyrido[2,3-d]pyrimidin-7(8H)-ones. structure-activity relationships against selected tyrosine kinases and in vitro and in vivo anticancer activity” (J Med Chem, 1998).

Columns and labels:
[1] = test system: C6; assay: Weight change of C6 glioma cell tumor in mice at 10 mg/kg peroral dose, days 1-15 administration; assay type: functional, organism-based; set-up: dose 10 mg/kg
Method in brief: (§1)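 Tumor-bearing nude mice (NCr nu/nu, 18–22 g, 6–8 per group) were implanted in the right axilla with tumor fragments on day 0 and dosed by average cage weight. Vehicle was 50 mM sodium lactate pH 4.0, or 0.5% methyl cellulose suspension; cisplatin was given in saline. Host body weight change is given as the maximum treatment-related weight loss.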

[2] = test system: SK-OV-3; assay: Weight change of SK-OV-3 cell tumors in mice at 20.3 mg/kg peroral dose, days 20-34 administration; assay type: functional; details: route oral
Method in brief: (§2)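 Nude mice (NCr nu/nu, 18–22 g, 6–8 per group) were randomized and implanted with serially passaged tumor fragments in the right axilla on day 0. Oral dosing was based on average cage weight, on the days stated, over a dose range from toxic to ineffective. Vehicle was 50 mM sodium lactate buffer, pH 4.0, or 0.5% methyl cellulose suspension. Host weight change is reported as maximum treatment-related loss.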

[3] = test system: Mus musculus; assay: Net reduction in tumor burden between first and last treatments in PDGF-transfected fibroblast cells in mice at 9.5 mg/kg peroral dose, days 1-15 administration; details: route oral
[4] = test system: SK-OV-3; assay: Difference in days for treated (T) and control (C) SK-OV-3 cell tumors to reach 750 mg in mice at 20.3 mg/kg peroral dose, days 20-34 administration; assay type: functional; details: route oral
Method in brief: (§3)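 Nude mice (NCr nu/nu), 18–22 g, 6–8 per group, randomized and implanted with serially passaged tumor fragments in the right axilla on day 0. Dosed by average cage weight. Vehicle was 50 mM sodium lactate buffer, pH 4.0, or a 0.5% methyl cellulose suspension for one compound. Cisplatin was given in saline. T − C is the difference in days for treated and control tumors to reach 750 mg.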

[5] = test system: A-431; assay: Difference in days for treated (T) and control (C) A431 cell tumors to reach 750 mg in mice at 20 mg/kg peroral dose, days 7-21 administration; assay type: functional; details: route oral; method in brief: as §3
[6] = test system: A-431; assay: Weight change of A431 cell tumor in mice at 20 mg/kg peroral dose, days 7-21 administration; assay type: functional; details: route oral; method in brief: as §1
[7] = test system: COLO 205; assay: Weight change of COLO 205 tumor cells in mice at 10 mg/kg peroral dose, days 14-28 administration; assay type: functional; details: route oral; method in brief: as §1
[8] = test system: C6; assay: Net reduction in tumor burden between first and last treatments of C6 glioma cell tumors in mice at 10 mg/kg peroral dose, days 1-15 administration; assay type: functional; details: route oral
Method in brief: (§4)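 NCr nu/nu nude mice (18–22 g, 6–8 per group, randomized) had tumor fragments, kept by serial passage in nude mice, implanted in the right axilla on day 0. Mice were dosed by average cage weight on the listed days, over a range from toxic to ineffective doses. Vehicle was 50 mM sodium lactate pH 4.0 or 0.5% methyl cellulose suspension. Net log cell kill was taken between first and last treatments.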

[9] = test system: MCF7; assay: Difference in days for treated (T) and control (C) MCF-7 cell tumors to reach 750 mg in mice at 12 mg/kg peroral dose, days 1-15 administration; assay type: functional; details: route oral; method in brief: as §3
[10] = test system: C6 glioma; assay: Difference in days for treated (T) and control (C) C6 glioma tumors to reach 750 mg in mice at 5 mg/kg peroral dose, days 1-15 administration; details: route oral
[11] = test system: C6; assay: Inhibition of C6 cell proliferation in sulforhodamine B assay; assay type: functional, cell-based, Rattus norvegicus; details: Rattus norvegicus, C6
Method in brief: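 C6 rat glioma cells (F10 Ham's, 15% horse serum, 2.5% fetal calf serum) seeded and allowed 24 h to attach, then given serial 2-fold compound dilutions; 4 d at 37 °C, 5% CO2; growth read by sulforhodamine B staining. IC50; mean of two experiments, each in triplicate.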

[12] = test system: Mus musculus; assay: Difference in days for treated (T) and control (C) PDGF-transfected fibroblast tumors to reach 750 mg in mice at 15 mg/kg peroral dose, days 1-15 administration; assay type: functional; details: route oral; method in brief: as §3
[13] = test system: C6; assay: Weight change of C6 glioma tumor cells in mice at 5 mg/kg peroral dose, days 1-15 administration; assay type: functional, Mus musculus; details: route oral; method in brief: as §1
[14] = test system: C6; assay: C6 cell growth in soft agar with continuous treatment; assay type: functional, cell-based, Rattus norvegicus; details: Rattus norvegicus, C6
Method in brief: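 C6 rat glioma cells (F10 Ham's with 15% horse serum, 2.5% fetal calf serum) exposed 3 days to a concentration series, then plated in soft agar with compound still present at the same concentration; colonies stained and counted after two weeks. IC50; mean of two experiments, each in duplicate.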

[15] = test system: MCF7; assay: Net reduction in tumor burden between first and last treatments of MCF-7 cell tumors in mice at 12 mg/kg peroral dose, days 1-15 administration; assay type: functional; details: route oral; method in brief: as §4
[16] = test system: HT-29; assay: Difference in days for treated (T) and control (C) HT-29 cell tumors to reach 750 mg in mice at 10.2 mg/kg peroral dose, days 15-29 administration; assay type: functional; details: route oral; method in brief: as §3
[17] = test system: SK-OV-3; assay: Net reduction in tumor burden between first and last treatments of SK-OV-3 cell tumors in mice at 20.3 mg/kg peroral dose, days 20-34 administration; assay type: functional; details: route oral; method in brief: as §4
[18] = test system: C6; assay: Net reduction in tumor burden between first and last treatments of C6 glioma cell tumors in mice at 5 mg/kg peroral dose, days 1-15 administration; assay type: functional; details: route oral; method in brief: as §4
[19] = test system: C6; assay: Difference in days for treated (T) and control (C) C6 glioma cell tumors to reach 750 mg in mice at 10 mg/kg peroral dose, days 1-15 administration; assay type: functional; details: route oral; method in brief: as §3
[20] = test system: MCF7; assay: Weight change of MCF-7 tumor cells in mice at 12 mg/kg peroral dose, days 1-15 administration; assay type: functional, organism-based; set-up: dose 12 mg/kg; method in brief: as §1
[21] = test system: NIH3T3/PDGF; assay: Weight change of NIH3T3/PDGF cell tumors in mice at 9.5 mg/kg peroral dose, days 1-15 administration; details: route oral
[22] = test system: NIH3T3; assay: Growth of NIH3T3 cell colonies in soft agar with continuous treatment; assay type: functional, cell-based; details: Mus musculus
Method in brief: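 Soft agar cloning used PDGF-B-transfected NIH3T3 (NIH3T3/PDGF) cells. Cells were exposed 3 days to a concentration series, then plated in soft agar with the matching compound concentration kept present. Colonies were stained and counted after two weeks. IC50; mean of two experiments, each in duplicate.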

[23] = test system: A-431; assay: Net reduction in tumor burden between first and last treatments in A431 cell tumors in mice at 20 mg/kg peroral dose, days 7-21 administration; assay type: functional; details: route oral; method in brief: as §4
[24] = test system: Mus musculus; assay: Net reduction in tumor burden between first and last treatments of PDGF-transfected fibroblast cells in mice at 15 mg/kg peroral dose, days 1-15 administration; assay type: functional; details: route oral; method in brief: as §4
[25] = test system: Mus musculus; assay: Difference in days for treated (T) and control (C) PDGF-transfected fibroblast tumors to reach 750 mg in mice at 9.5 mg/kg peroral dose, days 1-15 administration; details: route oral
[26] = test system: HT-29; assay: Weight change of HT-29 tumor cells in mice at 10.2 mg/kg peroral dose, days 15-29 administration; assay type: functional; details: route oral; method in brief: as §1
[27] = test system: NIH3T3; assay: Growth of NIH3T3 cell colonies in soft agar with discontinued treatment; assay type: functional, cell-based; details: Mus musculus
Method in brief: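 PDGF-B-transfected NIH3T3 (NIH3T3/PDGF) cells exposed 3 days to a concentration series, washed free of inhibitor, plated in drug-free soft agar; colonies stained and counted after two weeks. IC50; mean of two experiments, each in duplicate.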

[28] = test system: COLO 205; assay: Difference in days for treated (T) and control (C) COLO 205 cell tumors to reach 750 mg in mice at 10 mg/kg peroral dose, days 14-28 administration; assay type: functional; details: route oral; method in brief: as §3
[29] = test system: HT-29; assay: Net reduction in tumor burden between first and last treatments of HT-29 cell tumors in mice at 10.2 mg/kg peroral dose, days 15-29 administration; assay type: functional; details: route oral; method in brief: as §4
[30] = test system: Mus musculus; assay: Weight change of PDGF-transfected fibroblast cells in mice at 15 mg/kg peroral dose, days 1-15 administration; assay type: functional; details: route oral; method in brief: as §2
[31] = test system: COLO 205; assay: Net reduction in tumor burden between first and last treatments of COLO 205 cell tumors in mice at 10 mg/kg peroral dose, days 14-28 administration; assay type: functional; details: route oral; method in brief: as §4

For `CCN(CC)CCOc1ccc(Nc2ncc3cc(-c4c(Cl)cccc4Cl)c(=O)n(C)c3n2)cc1` [PD-0166285], the Weight change [1] was “Weight gain”, the Weight change [2] was -4 g and the Net cell kill [3] was -1.6 log10. The T-C [4] was 10.6 days, the T-C [5] was 3.7 days and the Weight change [6] was -3.1 g. For the same compound, the Weight change [7] was -4 g, the Net cell kill [8] was -1 log10 and the T-C [9] was 1.1 days. The T-C [10] was 0.3 days, the IC50 [11] was 340 nM and the T-C [12] was 2.2 days. It also gave a Weight change [13] of -0.1 g, an IC50 [14] of 120 nM and a Net cell kill [15] of -0.6 log10. The T-C [16] was 9.6 days, the Net cell kill [17] was -0.1 log10 and the Net cell kill [18] was -0.8 log10. For the same compound, the T-C [19] was 0.4 days, the Weight change [20] was “Weight gain” and the Weight change [21] was -4.1 g. For the same compound, the IC50 [22] was 1.1 nM, the Net cell kill [23] was -0.5 log10 and the Net cell kill [24] was -1.8 log10. It also gave a T-C [25] of 3.3 days, a Weight change [26] of 0 g and an IC50 [27] of 10 nM. It also gave a T-C [28] of 0.6 days, a Net cell kill [29] of -0.2 log10 and a Weight change [30] of -0.4 g. For the same compound, the Net cell kill [31] was -0.7 log10.
